Source: ChEMBL document CHEMBL3120060, “Synthesis, in vitro anticancer evaluation and in silico studies of novel imidazo[2,1-b]thiazole derivatives bearing pyrazole moieties” (2014)

Assays:
Type in all cases: functional
[1] = Cytotoxicity against human OVCAR5 cells assessed as cell growth at 10 uM after 48 hrs by SRB assay; details: OVCAR-5, 48 h, read-out: Activity
Procedure, shortened: (§1)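 NCI-60 single-dose screen. Cell lines grown in RPMI 1640 with 5% FBS and 2 mM L-glutamine, plated at 5000–40,000 cells/well according to doubling time, then preincubated 24 h at 37 °C in 5% CO2. Compounds dissolved in DMSO, tested at 10^-5 M for 48 h. Adherent cells fixed with cold TCA (10% final) and stained with 0.4% SRB in 1% acetic acid. Growth expressed as percent of untreated control.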

RPMI-8226 = test: Cytotoxicity against human RPMI8226 cells assessed as cell growth at 10 uM after 48 hrs by SRB assay; details: RPMI-8226, 48 h, read-out: Activity; procedure, shortened: as §1
DU-145 = test: Cytotoxicity against human DU145 cells assessed as cell growth at 10 uM after 48 hrs by SRB assay; details: DU-145, 48 h, read-out: Activity; procedure, shortened: as §1
SN12C = test: Cytotoxicity against human SN12C cells assessed as cell growth at 10 uM after 48 hrs by SRB assay; details: read-out: Activity; procedure, shortened: as §1
K562 = test: Cytotoxicity against human K562 cells assessed as cell growth at 10 uM after 48 hrs by SRB assay; details: K562, 48 h, read-out: Activity; procedure, shortened: as §1
OVCAR-3 = test: Cytotoxicity against human OVCAR3 cells assessed as cell growth at 10 uM after 48 hrs by SRB assay; details: OVCAR-3, 48 h, read-out: Activity; procedure, shortened: as §1
SF-295 = test: Cytotoxicity against human SF295 cells assessed as cell growth at 10 uM after 48 hrs by SRB assay; details: SF-295, 48 h, read-out: Activity; procedure, shortened: as §1
MOLT-4 = test: Cytotoxicity against human MOLT4 cells assessed as cell growth at 10 uM after 48 hrs by SRB assay; details: MOLT-4, 48 h, read-out: Activity; procedure, shortened: as §1
MDA-MB-468 = test: Cytotoxicity against human MDA-MB-468 cells assessed as cell growth at 10 uM after 48 hrs by SRB assay; details: MDA-MB-468, 48 h, read-out: Activity; procedure, shortened: as §1
IGROV-1 = test: Cytotoxicity against human IGROV1 cells assessed as cell growth at 10 uM after 48 hrs by SRB assay; details: IGROV-1, 48 h, read-out: Activity; procedure, shortened: as §1
SK-MEL-2 = test: Cytotoxicity against human SK-MEL-2 cells assessed as cell growth at 10 uM after 48 hrs by SRB assay; details: SK-MEL-2, 48 h, read-out: Activity; procedure, shortened: as §1
SK-MEL-28 = test: Cytotoxicity against human SK-MEL-28 cells assessed as cell growth at 10 uM after 48 hrs by SRB assay; details: SK-MEL-28, 48 h, read-out: Activity; procedure, shortened: as §1
LOX IMVI = test: Cytotoxicity against human LOXIMVI cells assessed as cell growth at 10 uM after 48 hrs by SRB assay; details: read-out: Activity; procedure, shortened: as §1
HOP-62 = test: Cytotoxicity against human HOP62 cells assessed as cell growth at 10 uM after 48 hrs by SRB assay; details: HOP-62, 48 h, read-out: Activity; procedure, shortened: as §1
U-251 = test: Cytotoxicity against human U251 cells assessed as cell growth at 10 uM after 48 hrs by SRB assay; details: U-251, 48 h, read-out: Activity
Procedure, shortened: (§2)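 NCI-60 single-dose screen at 10^-5 M. Adherent lines are grown in RPMI 1640 with 5% FBS and 2 mM L-glutamine, seeded at 5000–40,000 cells/well by doubling time, and preincubated 24 h at 37 °C in 5% CO2. Drug is added from DMSO stock diluted in medium, then 48 h. Cells are fixed in cold TCA (final 10%) for 60 min and stained with 0.4% SRB in 1% acetic acid. Growth is expressed as % of untreated control using time-zero plates.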

[2] = Cytotoxicity against human Hs578T cells assessed as cell growth at 10 uM after 48 hrs by SRB assay; details: Hs-578T, read-out: Activity; procedure, shortened: as §1
UACC-62 = test: Cytotoxicity against human UACC62 cells assessed as cell growth at 10 uM after 48 hrs by SRB assay; details: UACC-62, 48 h, read-out: Activity; procedure, shortened: as §2
HL-60(TB) = test: Cytotoxicity against human HL-60(TB) cells assessed as cell growth at 10 uM after 48 hrs by SRB assay; details: HL-60, 48 h, read-out: Activity
Procedure, shortened: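 NCI-60 single-dose screen: cells grown in RPMI 1640 with 5% FBS and 2 mM L-glutamine, plated at 5000–40,000 cells/well, preincubated 24 h at 37 °C, 5% CO2. Compound dissolved in DMSO, tested at 10^-5 M for 48 h. Cells TCA-fixed, sulforhodamine B stained. Growth expressed as percent of untreated control, referenced to time-zero plates.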

NCI-H460 = test: Cytotoxicity against human NCI-H460 cells assessed as cell growth at 10 uM after 48 hrs by SRB assay; details: NCI-H460, 48 h, read-out: Activity; procedure, shortened: as §1
786-0 = test: Cytotoxicity against human 786-0 cells assessed as cell growth at 10 uM after 48 hrs by SRB assay; details: 786-0, 48 h, read-out: Activity; procedure, shortened: as §1
MCF7 = test: Cytotoxicity against human MCF7 cells assessed as cell growth at 10 uM after 48 hrs by SRB assay; details: MCF7, 48 h, read-out: Activity; procedure, shortened: as §1
[3] = Cytotoxicity against human UACC257 cells assessed as cell growth at 10 uM after 48 hrs by SRB assay; details: UACC-257, 48 h, read-out: Activity; procedure, shortened: as §2
COLO 205 = test: Cytotoxicity against human COLO205 cells assessed as cell growth at 10 uM after 48 hrs by SRB assay; details: COLO 205, 48 h, read-out: Activity; procedure, shortened: as §1
HCT-116 = test: Cytotoxicity against human HCT116 cells assessed as cell growth at 10 uM after 48 hrs by SRB assay; details: HCT-116, 48 h, read-out: Activity; procedure, shortened: as §1
NCI-H322M = test: Cytotoxicity against human NCI-H322M cells assessed as cell growth at 10 uM after 48 hrs by SRB assay; details: read-out: Activity; procedure, shortened: as §1
RXF 393 = test: Cytotoxicity against human RXF393 cells assessed as cell growth at 10 uM after 48 hrs by SRB assay; details: RXF 393, 48 h, read-out: Activity; procedure, shortened: as §1
SW-620 = test: Cytotoxicity against human SW620 cells assessed as cell growth at 10 uM after 48 hrs by SRB assay; details: SW-620, 48 h, read-out: Activity; procedure, shortened: as §2
CAKI-1 = test: Cytotoxicity against human CAKI-1 cells assessed as cell growth at 10 uM after 48 hrs by SRB assay; details: CAKI-1, 48 h, read-out: Activity; procedure, shortened: as §1
A549 = test: Cytotoxicity against human A549 cells assessed as cell growth at 10 uM after 48 hrs by SRB assay; details: A549, 48 h, read-out: Activity; procedure, shortened: as §1
MDA-MB-231 = test: Cytotoxicity against human MDA-MB-231 cells assessed as cell growth at 10 uM after 48 hrs by SRB assay; details: MDA-MB-231, 48 h, read-out: Activity; procedure, shortened: as §1

SMILES	growth at 10 µM [1]	growth at 10 µM (RPMI-8226)	growth at 10 µM (DU-145)	growth at 10 µM (SN12C)	growth at 10 µM (K562)	growth at 10 µM (OVCAR-3)	growth at 10 µM (SF-295)	growth at 10 µM (MOLT-4)	growth at 10 µM (MDA-MB-468)	growth at 10 µM (IGROV-1)	growth at 10 µM (SK-MEL-2)	growth at 10 µM (SK-MEL-28)	growth at 10 µM (LOX IMVI)	growth at 10 µM (HOP-62)	growth at 10 µM (U-251)	growth at 10 µM [2]	growth at 10 µM (UACC-62)	growth at 10 µM (HL-60(TB))	growth at 10 µM (NCI-H460)	growth at 10 µM (786-0)	also measured
Cc1cc(C)n(-c2cn3c(-c4ccccc4)csc3n2)n1	95.4%	93%	105%	96.5%	76.8%	101%	77.5%	93.9%	102%	76.5%	97.6%	102%	91.9%	91.4%	94.7%	106%	89.4%	105%	104%	98%	growth at 10 µM (MCF7): 88.7%; growth at 10 µM [3]: 105%; growth at 10 µM (COLO 205): 106%; growth at 10 µM (HCT-116): 101%; growth at 10 µM (NCI-H322M): 91.1%; growth at 10 µM (RXF 393): 93.4%; growth at 10 µM (SW-620): 102%; growth at 10 µM (CAKI-1): 77.4%; growth at 10 µM (A549): 99%; growth at 10 µM (MDA-MB-231): 86.3%
Cc1cc(C)n(-c2cn3c(-c4ccc(Cl)cc4)csc3n2)n1	109%	68.2%	113%	89%	83.1%	107%	82.5%	81.3%	88.5%	108%	113%	97.9%	91.9%	97.1%	87.8%	94.3%	86.9%	90.2%	101%	102%	growth at 10 µM (MCF7): 85.1%; growth at 10 µM [3]: 104%; growth at 10 µM (COLO 205): 100%; growth at 10 µM (HCT-116): 89.8%; growth at 10 µM (NCI-H322M): 91%; growth at 10 µM (RXF 393): 93.5%; growth at 10 µM (SW-620): 100%; growth at 10 µM (CAKI-1): 78.6%; growth at 10 µM (A549): 85.8%; growth at 10 µM (MDA-MB-231): 86.4%
CC1=NN(c2cn3c(-c4ccc(Cl)cc4)csc3n2)C(=O)C1	106%	75.9%	105%	90.9%	71.4%	106%	85.6%	65.8%	97.9%	99.3%	104%	96.3%	96.8%	97.5%	91.7%	101%	81.9%	92.5%	103%	94.1%	growth at 10 µM (MCF7): 93.5%; growth at 10 µM [3]: 94.9%; growth at 10 µM (COLO 205): 103%; growth at 10 µM (HCT-116): 97.1%; growth at 10 µM (NCI-H322M): 99.8%; growth at 10 µM (RXF 393): 104%; growth at 10 µM (SW-620): 99.3%; growth at 10 µM (CAKI-1): 79.3%; growth at 10 µM (A549): 79.6%; growth at 10 µM (MDA-MB-231): 96.5%
